The source of these data is ChEMBL document CHEMBL1140300, “Synthesis and pharmacological characterization of exo-2-(2'-chloro-5-pyridinyl)-7-(endo and exo)-aminobicyclo[2.2.1]heptanes as novel epibatidine analogues” (J Med Chem, 2005).

Sequence of Neuronal acetylcholine receptor; alpha4/beta2 (P09483 whole entry): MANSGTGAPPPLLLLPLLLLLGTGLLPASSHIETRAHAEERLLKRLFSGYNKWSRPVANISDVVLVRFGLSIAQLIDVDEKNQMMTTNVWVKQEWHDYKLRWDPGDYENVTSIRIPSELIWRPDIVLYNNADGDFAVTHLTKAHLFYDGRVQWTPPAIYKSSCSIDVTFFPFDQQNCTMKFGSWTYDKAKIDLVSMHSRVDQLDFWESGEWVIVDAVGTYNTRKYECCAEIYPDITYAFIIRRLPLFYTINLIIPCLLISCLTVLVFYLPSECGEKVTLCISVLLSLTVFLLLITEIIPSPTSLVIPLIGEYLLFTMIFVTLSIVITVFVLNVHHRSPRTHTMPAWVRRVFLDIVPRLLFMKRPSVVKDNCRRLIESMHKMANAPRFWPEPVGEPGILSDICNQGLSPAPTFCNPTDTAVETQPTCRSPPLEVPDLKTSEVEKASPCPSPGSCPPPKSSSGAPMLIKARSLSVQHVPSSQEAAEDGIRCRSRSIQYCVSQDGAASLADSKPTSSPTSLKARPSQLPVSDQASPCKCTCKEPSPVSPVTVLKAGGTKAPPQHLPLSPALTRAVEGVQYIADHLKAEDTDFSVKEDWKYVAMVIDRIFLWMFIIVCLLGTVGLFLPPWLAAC
Sequence of Neuronal acetylcholine receptor; alpha4/beta2 (P12390 whole entry): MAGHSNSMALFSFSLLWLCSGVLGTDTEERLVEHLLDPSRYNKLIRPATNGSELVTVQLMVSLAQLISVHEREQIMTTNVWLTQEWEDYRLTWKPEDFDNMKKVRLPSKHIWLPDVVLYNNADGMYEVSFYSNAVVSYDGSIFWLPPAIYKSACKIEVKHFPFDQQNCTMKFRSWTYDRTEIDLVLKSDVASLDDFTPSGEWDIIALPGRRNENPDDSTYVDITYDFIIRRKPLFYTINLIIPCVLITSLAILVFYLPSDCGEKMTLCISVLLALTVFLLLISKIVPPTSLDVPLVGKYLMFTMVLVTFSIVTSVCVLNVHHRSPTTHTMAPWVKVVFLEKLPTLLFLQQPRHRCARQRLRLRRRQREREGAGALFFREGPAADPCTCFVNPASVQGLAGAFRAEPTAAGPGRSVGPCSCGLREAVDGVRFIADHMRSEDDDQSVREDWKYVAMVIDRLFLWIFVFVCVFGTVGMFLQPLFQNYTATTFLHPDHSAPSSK
Sequence of Neuronal acetylcholine receptor subunit alpha-7 (P36544 whole entry): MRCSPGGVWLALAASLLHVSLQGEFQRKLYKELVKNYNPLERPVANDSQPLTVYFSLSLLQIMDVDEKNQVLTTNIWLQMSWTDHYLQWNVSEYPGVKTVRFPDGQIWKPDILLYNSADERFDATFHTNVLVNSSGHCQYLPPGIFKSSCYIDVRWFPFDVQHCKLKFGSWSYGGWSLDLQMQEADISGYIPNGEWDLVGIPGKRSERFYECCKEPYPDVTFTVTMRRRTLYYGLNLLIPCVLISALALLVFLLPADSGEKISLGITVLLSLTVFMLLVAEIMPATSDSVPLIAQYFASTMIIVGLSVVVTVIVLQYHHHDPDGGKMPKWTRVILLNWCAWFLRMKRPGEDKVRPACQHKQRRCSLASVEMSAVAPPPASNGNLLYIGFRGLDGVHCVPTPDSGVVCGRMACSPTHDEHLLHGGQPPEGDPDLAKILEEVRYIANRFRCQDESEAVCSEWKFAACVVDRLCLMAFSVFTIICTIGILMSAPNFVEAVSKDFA

One assay deals with Mus musculus. The assay can be described thus: Effect on locomotor activity in sc dosed mouse. Type of assay: functional. In outline:
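Spontaneous activity: mice placed in individual photocell cages (28 × 16.5 cm) 5 min after sc dosing of 0.9% saline or test compound. Beam interruptions (two banks of eight cells) counted over the next 10 min.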
In the case of `Cl.N[C@@H]1C2CCC1[C@@H](c1ccc(Cl)nc1)C2` (relative stereo), it took a dose of 1.1 mg/kg to reach the 50% effect level (ED50).

As to `Cl.Clc1ccc([C@H]2CC3CCC2N3)cn1` (some centres undefined) [EPIBATIDINE HYDROCHLORIDE], the 50% effective dose (ED50) (commonly the dose at which the effect has come halfway, by size or by number of responders) amounted to 0.001 mg/kg.

As to `CN1CCC[C@H]1c1cccnc1.Cl` [NICOTINE HYDROCHLORIDE], the ED50 was determined as 0.5 mg/kg. Compared with the last compound, the ED50 is about 500-fold higher.

Another assay concerns the target Neuronal acetylcholine receptor subunit alpha-7 (Homo sapiens, UniProt P36544). The assay can be described thus: Displacement of [125]iodoMLA from alpha-7 nAChR.
As to `Clc1ccc([C@H]2CC3CCC2[C@H]3NCc2ccccc2)cn1` (relative stereo), the Ki (as a rule, a measure of affinity in units of concentration, obtained from inhibition or displacement) is above 700 nM.

As for `Clc1ccc([C@H]2CC3CCC2[C@@H]3NCc2ccccc2)cn1` (relative stereo), the Ki is above 200 nM.

Take `Cl.N[C@@H]1C2CCC1[C@@H](c1ccc(Cl)nc1)C2` (relative stereo): the Ki is above 700 nM.

`Cl.Clc1ccc([C@H]2CC3CCC2N3)cn1` (some centres undefined) [EPIBATIDINE HYDROCHLORIDE] had an inhibition constant Ki of 198 nM.

The compound `Cl.Cl.Cl.N[C@H]1C2CCC1[C@@H](c1ccc(Cl)nc1)C2` (relative stereo) yielded a Ki above 700 nM.

For a further assay, the system named is Mus musculus. Briefly: Antinociceptive activity in sc dosed mouse by tail-flick method. The format is functional. In outline:
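Mouse tail-flick (D'Amour–Smith): tail exposed to heat lamp, latency to flick recorded. Control latency (2–4 s) taken per mouse before treatment, test latency after sc dosing. Response as %MPE = [(test – control)/(maximum latency – control) × 100]. ED50 with 95% confidence limits by unweighted least-squares linear regression.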
On the technique in general: In hot-plate and tail-flick tests a longer latency is read as antinociception.
In the case of `Cl.N[C@@H]1C2CCC1[C@@H](c1ccc(Cl)nc1)C2` (relative stereo), the ED50 was 4.5 mg/kg.

For `Cl.Clc1ccc([C@H]2CC3CCC2N3)cn1` (some centres undefined) [EPIBATIDINE HYDROCHLORIDE], the 50% effective dose (ED50) came to 0.006 mg/kg.

In turn, `CN1CCC[C@H]1c1cccnc1.Cl` [NICOTINE HYDROCHLORIDE] returned an ED50 of 1.3 mg/kg.

In turn, `Cl.Cl.Cl.N[C@H]1C2CCC1[C@@H](c1ccc(Cl)nc1)C2` (relative stereo) showed a median effective dose (ED50) of 4.5 mg/kg. This ED50 is about 3.5-fold higher than that of the compound before.

A further assay has as its target Neuronal acetylcholine receptor; alpha4/beta2 (Rattus norvegicus, UniProt P09483+P12390). The assay can be described thus: Displacement of [3H]epibatidine from alpha4beta2 nAChR in rat cerebral cortex. The format is tissue-based.
`Clc1ccc([C@H]2CC3CCC2[C@H]3NCc2ccccc2)cn1` (relative stereo) returned a Ki above 1000 nM.

Take `Clc1ccc([C@H]2CC3CCC2[C@@H]3NCc2ccccc2)cn1` (relative stereo): the Ki is above 1000 nM.

On to `Cl.N[C@@H]1C2CCC1[C@@H](c1ccc(Cl)nc1)C2` (relative stereo), for which the Ki was determined as 10.9 nM.

`Cl.Cl.Cl.N[C@H]1C2CCC1[C@@H](c1ccc(Cl)nc1)C2` (relative stereo) yielded a Ki of 8.2 nM.

Another assay has as its system Mus musculus. Briefly: Activity in sc dosed mouse by hypothermia test. Type of assay: functional. In outline:
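Rectal temperature in mice via thermistor probe inserted 24 mm, read just before and at several times after sc injection of saline or test compound. Change from pretreatment value per mouse. Ambient 21–24 °C. ED50 with 95% confidence limits by unweighted least-squares linear regression.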
`Cl.N[C@@H]1C2CCC1[C@@H](c1ccc(Cl)nc1)C2` (relative stereo) yielded an ED50 of 2.3 mg/kg.

`Cl.Clc1ccc([C@H]2CC3CCC2N3)cn1` (some centres undefined) [EPIBATIDINE HYDROCHLORIDE]: the ED50 worked out at 0.004 mg/kg.

Turning to `CN1CCC[C@H]1c1cccnc1.Cl` [NICOTINE HYDROCHLORIDE], it took a dose of 1 mg/kg to reach the 50% effect level (ED50).

The compound `Cl.Cl.Cl.N[C@H]1C2CCC1[C@@H](c1ccc(Cl)nc1)C2` (relative stereo) yielded an ED50 of 3.4 mg/kg.

Another assay concerns Mus musculus. Briefly: Antinociceptive activity in sc dosed mouse by hotplate method. Type of assay: functional. In outline: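 Mouse hot-plate at 55.0 °C, animal in 10 cm glass cylinder. Two control latencies ≥10 min apart (normal 8–12 s). End point is jumping or paw licking. Tested 5 min after sc injection across a dose range. Response as %MPE = [(test – control)/(maximum latency – control) × 100]. ED50 with 95% confidence limits by unweighted least-squares linear regression.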
Regarding `Cl.N[C@@H]1C2CCC1[C@@H](c1ccc(Cl)nc1)C2` (relative stereo), the 50% effective dose (ED50) was found to be 4.4 mg/kg.

In the case of `Cl.Clc1ccc([C@H]2CC3CCC2N3)cn1` (some centres undefined) [EPIBATIDINE HYDROCHLORIDE], it took a dose of 0.004 mg/kg to reach the 50% effect level (ED50).

With `CN1CCC[C@H]1c1cccnc1.Cl` [NICOTINE HYDROCHLORIDE], it took a dose of 0.65 mg/kg to reach the 50% effect level (ED50).

For the compound `Cl.Cl.Cl.N[C@H]1C2CCC1[C@@H](c1ccc(Cl)nc1)C2` (relative stereo), the ED50 is 2.9 mg/kg. This ED50 lies about 4.5-fold higher than the previous one.
